Results on 6 compounds are retold here after ChEMBL document CHEMBL1124035, “1-Amino-substituted 4-methyl-5H-pyrido[4,3-b]indoles (gamma-carbolines) as tricyclic analogues of ellipticines: a new class of antineoplastic agents” (1988).

One experiment has as its system Calf thymus DNA. In words: Apparent DNA affinity constant. The settings on record: Bos taurus. The experiment is classed as nucleic-acid assay. The method, boiled down: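 Apparent DNA affinity constant was measured by competition with ethidium bromide. Buffer was 20 mM Na2HPO4/NaH2PO4, 0.1 M NaCl, 1 mM EDTA, pH 7.4, with calf thymus DNA at 10 μg/mL. Values are given in 10^6 M⁻¹.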

The test system of experiment [1] is Mus musculus. In words: Antitumor activity against P388 leukemia in mice at a dose of 40 mg/kg administered intraperitoneally for 5 days; Nontoxic at this dose. Type of experiment: functional. The note with it: route intraperitoneal. The method, boiled down:
(§1)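 CDF1 hybrid male or female mice, 10 per group, were inoculated ip on day 0 with 10^6 viable P388 leukemia cells. Drug in distilled water was given ip (0.1 mL/10 g body weight) daily on days 1-5, with vehicle, 5-fluorouracil and BD 84 controls given the same way. T/C = median survival of treated/controls × 100; T/C > 128% counted as significant.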

Experiment [2] deals with Mus musculus. In words: Antitumor activity against P388 leukemia in mice at a dose of 10 mg/kg administered intraperitoneally for 5 days. The experiment is classed as functional. The note with it: route intraperitoneal. In outline: (§2)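 CDF1 hybrid male or female mice, 10 per group, were inoculated ip with 10^6 viable P388 cells on day 0. Drugs in distilled water were given ip (0.1 mL/10 g body weight) daily D1-5. Vehicle, 5-fluorouracil and BD 84 were given the same way. T/C = median survival day of treated / controls × 100; T/C > 128% was significant; cures counted at D60.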

Experiment [3] concerns Mus musculus. In words: Antitumor activity against P388 leukemia in mice at a dose of 20 mg/kg administered intraperitoneally for 5 days. The note with it: route intraperitoneal. The experiment is classed as functional. In outline: as §2
For experiment [4], the system named is Mus musculus. In words: Antitumor activity against P388 leukemia in mice at a dose of 5 mg/kg administered intraperitoneally for 5 days. Type of experiment: functional. The settings on record: route intraperitoneal. The method, boiled down: as §1
For the next experiment, the system named is L1210. In words: Ability to reduce the cell count to 50% in L1210 culture cells. The experiment is classed as functional. The note with it: Mus musculus, read-out: ID50 (the source's name). The method, boiled down:
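L1210 cells in exponential growth in RPMI 1640 with 2 mM glutamine, penicillin/streptomycin and 10% FCS, 37 °C, 5% CO2. Drugs dissolved in distilled water were added to cells at 0.8 × 10^5 cells/mL for 48 h, then cells were counted. ID50 is the concentration halving cell proliferation versus controls, from regression of dose-response data; mean of two independent experiments.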

The subject of experiment [5] is Mus musculus. In words: Antitumor activity against P388 leukemia in mice at a dose of 24 mg/kg administered intraperitoneally for 5 days. The experiment is classed as functional. The settings on record: route intraperitoneal. The method, boiled down:
as §1

The subject of experiment [6] is Mus musculus. In words: Antitumor activity against P388 leukemia in mice at a dose of 50 mg/kg administered intraperitoneally for 5 days. The experiment is classed as functional. The settings on record: route intraperitoneal. The method, boiled down: as §1
For experiment [7], the system named is Mus musculus. In words: Antitumor activity against P388 leukemia in mice at a dose of 12 mg/kg administered intraperitoneally for 5 days. Type of experiment: functional. The settings on record: route intraperitoneal. In outline: as §2
The subject of experiment [8] is Mus musculus. In words: Antitumor activity against P388 leukemia in mice at a dose of 6 mg/kg administered intraperitoneally for 5 days. The experiment is classed as functional. The settings on record: route intraperitoneal. In outline: as §1
Experiment [9] concerns Mus musculus. In words: Antitumor activity against P388 leukemia in mice at a dose of 100 mg/kg administered intraperitoneally for 5 days. Type of experiment: functional, organism-based. Further details: dose 100 mg/kg. The method, boiled down: as §2
Experiment [10] relates to Mus musculus. Kind of experiment: Antitumor activity against P388 leukemia in mice at a dose of 50 mg/kg administered intraperitoneally for 5 days; Non toxic at this dose. Type of experiment: functional. The note with it: route intraperitoneal. In outline: as §1
Experiment [11] relates to Mus musculus. Kind of experiment: Antitumor activity against P388 leukemia in mice at a dose of 10 mg/kg administered intraperitoneally for 5 days; It is nontoxic at this dose. The settings on record: route intraperitoneal. The experiment is classed as functional. The method, boiled down:
as §2

Experiment [12] relates to Mus musculus. In words: Antitumor activity against P388 leukemia in mice at a dose of 2.5 mg/kg administered intraperitoneally for 5 days. The note with it: route intraperitoneal. Type of experiment: functional. The method, boiled down: as §2
Experiment [13] deals with Mus musculus. In words: Antitumor activity against P388 leukemia in mice at a dose of 2 mg/kg administered intraperitoneally for 5 days. The note with it: route intraperitoneal. The experiment is classed as functional. The method, boiled down:
as §2

The test system of experiment [14] is Mus musculus. In words: Antitumor activity against P388 leukemia in mice at a dose of 16 mg/kg administered intraperitoneally for 5 days. The note with it: route intraperitoneal. Type of experiment: functional. The method, boiled down: as §2
The test system of experiment [15] is Mus musculus. In words: Antitumor activity against P388 leukemia in mice at a dose of 1 mg/kg administered intraperitoneally for 5 days. Type of experiment: functional. The note with it: route intraperitoneal. The method, boiled down:
as §2

Experiment [16] deals with Mus musculus. In words: Antitumor activity against P388 leukemia in mice at a dose of 8 mg/kg administered intraperitoneally for 5 days. The experiment is classed as functional. The note with it: route intraperitoneal. In outline:
as §1

Experiment [17] has as its system Mus musculus. In words: Antitumor activity against P388 leukemia in mice at a dose of 4 mg/kg administered intraperitoneally. The experiment is classed as functional. The settings on record: route intraperitoneal.
For experiment [18], the system named is Mus musculus. In words: Antitumor activity against P388 leukemia in mice at a dose of 0.5 mg/kg administered intraperitoneally for 5 days. Type of experiment: functional. The settings on record: route intraperitoneal. The method, boiled down: as §2
The subject of experiment [19] is Mus musculus. Kind of experiment: Antitumor activity against P388 leukemia in mice at a dose of 20 mg/kg administered intraperitoneally for 5 days; Nontoxic at this dose. The experiment is classed as functional. The note with it: route intraperitoneal. The method, boiled down: as §1

Consider `CCN(CC)CCNc1ncc(C)c2c1c1cc(O)ccc1n2C`, for which the K aff with Calf thymus DNA was 110000 M⁻¹. Moreover, the T/C with Mus musculus [1] is 137%; in the experiment with Mus musculus [2], 153%; in the experiment with Mus musculus [3], 182%; in the experiment on Mus musculus [4] it was 142%. Also, the IC50 with L1210 was determined as 150 nM.

Regarding `CCN(CC)CCCNc1ncc(C)c2c1c1ccccc1n2C`, in the experiment with Calf thymus DNA, the K aff amounted to 160000 M⁻¹. For the same compound, the T/C with Mus musculus [5] is 118%; with Mus musculus [6], 131%; with Mus musculus [7], 110%; in the experiment on Mus musculus [8] it was 105%; in the experiment with Mus musculus [9], “Toxic”. Moreover, the IC50 in the experiment on L1210 turned out to be 720 nM.

Turning to `Cc1c[nH]c(NCCNCCO)c2c3ccccc3nc1-2`, in the experiment with Calf thymus DNA, the K aff was 50000 M⁻¹. In addition, the figures for the T/C in the experiment with Mus musculus [2] and with Mus musculus [10] were 109% and 100%, respectively. Further, the IC50 in the experiment with L1210 came out at 1140 nM.

Take `CN(C)CCCNc1[nH]ccc2nc3ccc(O)cc3c1-2`: the K aff in the experiment on Calf thymus DNA was 70000 M⁻¹. Also, the results for the T/C with Mus musculus [11], with Mus musculus [4] and in the experiment on Mus musculus [12] were 115%, 102% and 111%, respectively. Also, the IC50 in the experiment on L1210 is 11200 nM.

In the case of `CCN(CC)CCCNc1nccc2c(C)c3[nH]c4ccc(OC)cc4c3c(C)c12` [RETELLIPTINE], the K aff in the experiment with Calf thymus DNA came to 700000 M⁻¹. Also, the T/C in the experiment on Mus musculus [5] is 113%; in the experiment on Mus musculus [13], 188%; in the experiment with Mus musculus [14] it was 283%; with Mus musculus [15], 178%; in the experiment on Mus musculus [16], 273%; in the experiment on Mus musculus [17], 245%. Further, in the experiment with Mus musculus [18], the T/C came out at 171%. Besides, the IC50 with L1210 amounted to 100 nM.

Regarding `CN(C)CCCNc1nccc2c1c1cc(O)ccc1n2C`, the K aff with Calf thymus DNA was 120000 M⁻¹. Also, the T/C with Mus musculus [19] turned out to be 173%; in the experiment with Mus musculus [2] it was 169%; with Mus musculus [4], 145%; in the experiment on Mus musculus [12], 137%. Further, in the experiment on L1210, the IC50 came to 190 nM.
